Measured values taken from ChEMBL document CHEMBL3785067, “Synthesis and evaluation of 4-hydroxyl aurone derivatives as multifunctional agents for the treatment of Alzheimer's disease” (Bioorg Med Chem, 2016).
pIC50, pKi: −log10 of the molar value.

Key:
[1] = target: T1, Amine oxidase [flavin-containing] B (Homo sapiens, UniProt P27338); assay: Inhibition of human recombinant MAO-B using kynuramine as substrate after 30 mins by fluorescence spectrophotometry
T1 sequence (P27338 whole entry): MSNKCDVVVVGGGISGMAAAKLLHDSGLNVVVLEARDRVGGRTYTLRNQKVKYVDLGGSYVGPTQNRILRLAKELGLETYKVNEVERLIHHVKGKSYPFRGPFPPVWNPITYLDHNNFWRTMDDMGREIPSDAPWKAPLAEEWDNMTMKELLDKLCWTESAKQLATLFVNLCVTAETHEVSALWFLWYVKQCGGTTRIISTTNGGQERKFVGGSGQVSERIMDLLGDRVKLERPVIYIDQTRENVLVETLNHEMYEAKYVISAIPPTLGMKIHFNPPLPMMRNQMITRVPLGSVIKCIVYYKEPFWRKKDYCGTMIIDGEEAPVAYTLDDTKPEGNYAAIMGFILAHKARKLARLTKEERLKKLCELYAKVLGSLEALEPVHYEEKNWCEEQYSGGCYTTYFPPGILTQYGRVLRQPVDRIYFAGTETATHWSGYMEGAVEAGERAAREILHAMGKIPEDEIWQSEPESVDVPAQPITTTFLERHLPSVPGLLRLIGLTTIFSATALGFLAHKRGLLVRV

[2] = target: T2, Amine oxidase [flavin-containing] A (Homo sapiens, UniProt P21397); assay: Inhibition of human recombinant MAO-A using kynuramine as substrate after 30 mins by fluorescence spectrophotometry
T2 sequence (P21397 whole entry): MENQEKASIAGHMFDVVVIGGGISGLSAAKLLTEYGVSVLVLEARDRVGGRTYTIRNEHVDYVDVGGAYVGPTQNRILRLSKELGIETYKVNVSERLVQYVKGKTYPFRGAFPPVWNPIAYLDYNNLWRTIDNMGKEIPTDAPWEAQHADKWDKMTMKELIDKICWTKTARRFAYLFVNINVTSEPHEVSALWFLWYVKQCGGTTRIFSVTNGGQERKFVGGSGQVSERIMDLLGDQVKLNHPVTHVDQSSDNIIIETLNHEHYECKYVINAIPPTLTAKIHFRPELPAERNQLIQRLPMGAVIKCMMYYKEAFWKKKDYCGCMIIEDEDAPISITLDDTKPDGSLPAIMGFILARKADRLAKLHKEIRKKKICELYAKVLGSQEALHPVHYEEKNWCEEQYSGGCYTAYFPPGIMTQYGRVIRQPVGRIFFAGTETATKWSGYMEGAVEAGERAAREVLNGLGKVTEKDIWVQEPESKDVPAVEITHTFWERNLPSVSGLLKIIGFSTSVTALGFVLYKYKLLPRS

[3] = target: T3, Amyloid-beta precursor protein (Homo sapiens, UniProt P05067); assay: Inhibition of Cu2+-induced amyloid beta (1 to 42) (unknown origin) aggregation at 25 uM after 24 hrs by thioflavin-T fluorescence method
Method in brief: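 Aβ1-42 (25 µM final) mixed with Cu2+ (25 µM final) in HEPES (20 mM, pH 6.60, 150 mM NaCl), with or without compound (25 µM final), and incubated at 37 °C for 24 h. 5 µM ThT in glycine-NaOH pH 8.50 then added and fluorescence read at ex 446/em 490 nm. Percent inhibition calculated from background-subtracted signal. Run in triplicate.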

Homo sapiens = species: Homo sapiens; assay: Selectivity ratio of IC50 for human recombinant MAO-A to IC50 for human recombinant MAO-B
[4] = Antioxidant activity assessed as AAPH free radical scavenging activity measured as trolox equivalent at 5 uM preincubated for 15 mins followed by AAPH addition measured every min for 90 mins by fluorescence assay; type: physicochemical; conditions: 1.5 h
Method in brief: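 ORAC-FL in 75 mM phosphate buffer pH 7.40. Sample plus fluorescein (150 nM final) pre-incubated 15 min at 37 °C, then AAPH added (12 mM final). Fluorescence read every minute for 90 min (ex 485/em 535 nm). Net AUC (blank-subtracted) converted to Trolox equivalents using a Trolox standard curve (1-8 µM). Samples tested at 1-10 µM, in duplicate, with at least three independent assays.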

[5] = target: T3, Amyloid-beta precursor protein; assay: Inhibition of self-induced amyloid beta (1 to 42) (unknown origin) aggregation at 25 uM after 24 hrs by thioflavin-T fluorescence method
Method in brief: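 HFIP-pretreated Aβ1-42 (25 µM final) incubated with compound (25 µM final) in 50 mM phosphate buffer pH 7.40 at 37 °C for 24 h. ThT (5 µM in 50 mM glycine-NaOH, pH 8.5) then added and fluorescence read at ex 446/em 490 nm. Background-subtracted inhibition = (1−IFi/IFc)×100. Run in triplicate.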

[6] = target: T2, Amine oxidase [flavin-containing] A; assay: Inhibition of human recombinant MAO-A at 10 uM using kynuramine as substrate after 30 mins by fluorescence spectrophotometry; conditions: 0.5 h
Method in brief: (§1)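 Recombinant human MAO-A or MAO-B (7.5 µg/mL) in 100 mM potassium phosphate with 20.2 mM KCl, pH 7.40. Kynuramine substrate at 45 µM (MAO-A) or 30 µM (MAO-B); DMSO below 4%. Incubated 37 °C for 30 min, stopped with 2N NaOH. 4-Hydroxyquinoline fluorescence read at ex 310/em 400 nm against a calibration curve. Single-concentration screen at 10 µM, in triplicate.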

[7] = target: T3, Amyloid-beta precursor protein; assay: Displacement of [125I]-2-[(4-Aminophenyl)methylene]-5-iodo-3(2H)-benzofuranone from amyloid beta (1 to 42) (unknown origin) after 3 hrs by gamma counting method
[8] = Metal chelating activity assessed as compound-iron complex formation at 37.5 uM after 30 mins by UV-visual spectrometry; type: physicochemical; conditions: 0.5 h
Method in brief: (§2)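 UV absorption spectra (200-600 nm) recorded for compound alone or with CuCl2, ZnCl2, AlCl3 or FeSO4 after 30 min incubation at room temperature.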

[9] = Metal chelating activity assessed as compound-copper complex formation at 37.5 uM after 30 mins by UV-visual spectrometry; type: physicochemical; conditions: 0.5 h; method in brief: as §2
[10] = Metal chelating activity assessed as compound-aluminium complex formation at 37.5 uM after 30 mins by UV-visual spectrometry; type: physicochemical; conditions: 0.5 h; method in brief: as §2
[11] = Metal chelating activity assessed as mole fraction of compound required to show 1:1 stoichiometry for Cu2+-compound complex at 37.5 uM after 30 mins by UV-visual spectrometry; type: physicochemical; conditions: 0.5 h
Method in brief: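 Molar-ratio titration of compound in methanol (37.5 µM final) with CuCl2 (3.75-150 µM final). UV spectra corrected by subtracting CuCl2 and compound at matching concentrations. Absorbance at 498 or 488 nm plotted against mole fraction; stoichiometry taken from the intersection of the fitted lines.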

[12] = Permeability of the compound at 100 ug/ml after 18 hrs by PAMPA-BBB assay
[13] = Metal chelating activity assessed as compound-zinc complex formation at 37.5 uM after 30 mins by UV-visual spectrometry; type: physicochemical; conditions: 0.5 h; method in brief: as §2
[14] = target: T1, Amine oxidase [flavin-containing] B; assay: Inhibition of human recombinant MAO-B at 10 uM using kynuramine as substrate after 30 mins by fluorescence spectrophotometry; conditions: 0.5 h; method in brief: as §1

T3 sequence (P05067 whole entry): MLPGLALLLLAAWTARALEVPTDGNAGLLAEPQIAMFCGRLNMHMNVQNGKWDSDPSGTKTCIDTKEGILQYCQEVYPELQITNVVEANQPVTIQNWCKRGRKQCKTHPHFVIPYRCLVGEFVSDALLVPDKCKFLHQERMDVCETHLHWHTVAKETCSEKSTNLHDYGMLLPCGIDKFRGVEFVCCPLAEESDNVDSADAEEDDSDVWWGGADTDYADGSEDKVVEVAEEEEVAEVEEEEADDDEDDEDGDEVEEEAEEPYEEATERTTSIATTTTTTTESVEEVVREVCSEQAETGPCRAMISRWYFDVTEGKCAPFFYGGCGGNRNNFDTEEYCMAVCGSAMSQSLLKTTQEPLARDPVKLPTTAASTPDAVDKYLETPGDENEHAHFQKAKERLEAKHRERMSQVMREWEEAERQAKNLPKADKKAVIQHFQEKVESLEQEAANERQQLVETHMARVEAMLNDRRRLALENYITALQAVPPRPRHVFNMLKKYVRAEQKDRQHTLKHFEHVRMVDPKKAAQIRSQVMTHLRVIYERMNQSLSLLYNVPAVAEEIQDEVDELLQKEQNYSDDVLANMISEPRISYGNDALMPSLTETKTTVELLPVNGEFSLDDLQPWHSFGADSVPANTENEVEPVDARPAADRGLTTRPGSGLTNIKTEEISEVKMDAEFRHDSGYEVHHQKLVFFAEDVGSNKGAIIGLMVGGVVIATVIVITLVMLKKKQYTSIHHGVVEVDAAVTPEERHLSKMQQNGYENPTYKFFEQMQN

Compound | pIC50 [1] | pIC50 [2] | inhibition [3] | Ratio IC50 (Homo sapiens) | Activity [4] | inhibition [5] | inhibition at 10 µM [6] | pKi [7] | Activity [8] | Activity [9] | Activity [10] | Activity [11] | Papp at 18 h, 100 ug/ml [12] | Activity [13] | inhibition at 10 µM [14]
CCN(C)c1ccc(/C=C2\Oc3cc(O)cc(O)c3C2=O)cc1 | 6.09 | 7.55 | 86.6% | 0.035 | 1.97 equiv | 95.3% |  |  |  |  |  |  |  |  | 
COc1cc(O)c2c(c1)O/C(=C\c1ccc(N3CCOCC3)cc1)C2=O | 5.82 |  | 47.5% | > 6.67 | 1.66 equiv | 44.1% | 18.4% |  |  |  |  |  |  |  | 
CN(C)c1ccc(/C=C2\Oc3ccc([125I])cc3C2=O)cc1 |  |  |  |  |  |  |  | 8.17 |  |  |  |  |  |  | 
COc1cc(O)c2c(c1)O/C(=C\c1ccc(N(C)C)cc1)C2=O | 6.15 |  | 75.7% | > 14.2 | 1.62 equiv | 53.7% | 20.7% |  |  |  |  |  |  |  | 
CCN(CC)c1ccc(/C=C2\Oc3cc(O)cc(O)c3C2=O)cc1 | 6.48 | 6.94 | 88.9% | 0.344 | 2.04 equiv | 91.7% |  |  |  |  |  |  |  |  | 
O=C1/C(=C/c2ccc(N3CCCCC3)cc2)Oc2cc(O)cc(O)c21 | 6.41 | 6.57 | 84% | 0.69 | 1.9 equiv | 99.2% |  |  | Not Active | Active | Active | 0.95 molar ratio | 6.68 ×10⁻⁶ cm/s | Active | 
O=C1/C(=C/c2ccc(N3CCOCC3)cc2)Oc2cc(O)cc(O)c21 | 6.47 | 5.97 | 50.1% | 3.18 | 2.5 equiv | 80.7% |  |  |  |  |  |  |  |  | 
COc1cc(O)c2c(c1)O/C(=C\c1ccc(N3CCCCC3)cc1)C2=O | 6.65 |  | 46% | > 44.2 | 1 equiv | 40.3% | 18.3% |  | Not Active | Active | Active | 1.11 molar ratio | 7.24 ×10⁻⁶ cm/s | Active | 
CN(C)c1ccccc1/C=C1\Oc2cc(O)cc(O)c2C1=O |  |  | 90.1% |  | 2.91 equiv | 98.2% | 13.5% |  |  |  |  |  |  |  | 0.88%
CN(C)c1ccc(CC2Oc3cc(O)cc(O)c3C2=O)cc1 (stereo not drawn) |  |  | 40.5% |  | 3.07 equiv | 42.7% | 23.5% |  |  |  |  |  |  |  | 27.2%
O=C1c2c(O)cc(O)cc2OC1Cc1ccc(N2CCOCC2)cc1 (stereo not drawn) |  |  | 20.9% |  | 3.56 equiv | 38% | 13.9% |  |  |  |  |  |  |  | 8.7%
CN(C)c1ccc(/C=C2\Oc3cc(N(C)C)cc(O)c3C2=O)cc1 |  |  | 71.6% |  | 2.43 equiv | 22.3% | 16.8% |  |  |  |  |  |  |  | 13.5%
CN1CCN(c2ccc(/C=C3\Oc4cc(O)cc(O)c4C3=O)cc2)CC1 | 4.97 |  | 52% | > 0.926 | 2.5 equiv | 77.7% | 15.8% |  |  |  |  |  |  |  | 
CN(C)c1ccc(/C=C2\Oc3cc(O)cc(O)c3C2=O)cc1 | 5.23 | 6.63 | 61.4% | 0.039 | 2.9 equiv | 97.4% |  |  |  |  |  |  |  |  | 
O=C1/C(=C/c2ccc(N3CCCC3)cc2)Oc2cc(O)cc(O)c21 | 6.41 | 6.34 | 84.8% | 1.17 | 1.56 equiv | 99.8% |  |  |  |  |  |  |  |  | 
